Compounds with a hit are over-represented: about 2.2% of the library has one in this group of screens.
Hsp70 act: Hsp70 transcriptional activators, primary screen, cell-based, HeLa, Hsp70 promoter luciferase, luminescence, 10 µM; actives 0.04% (n = 200,000); activation, % at 10 µM; AID 1203, 2008; HeLa Hsp70 promoter luciferase reporter; scaled: vehicle 0, proteasome-inhibitor control 100%;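 active = activation above the mean across all tested compounds plus 3 SD, cutoff set per campaign, cut at about 5.5% in these data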;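 also: 100% = MG132 at 30 µM as the positive control and 0% = DMSO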
MDM2 E3 inh: MDM2-luciferase reporter signal enhancers, primary screen, MDM2 E3 ligase inhibitor project, cell-based, luminescence, 1536-well; cell-based MDM2 ubiquitination luciferase reporter, 2 h; 0 = plate control, 100 = twice control, blank-subtracted; signal enhancement, % at 5 µM; actives 0.11% (n = 210,000); AID 1230, 2008;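 active = signal enhancement of 30% or more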;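 also: luminescence tracks abundance of the self-degrading MDM2-luciferase fusion protein; higher signal means inhibition of MDM2 E3 ligase activity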
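Buffer or medium: Cells held in DMEM | Assay system: Stable mammalian line carrying autodegrading MDM2–luciferase fusion reporter | Quantity: 2000 cells/well | Times: 4 h settle plus 2 h compound, 37 °C | Doses: One concentration, 5 µM, with 0.2% DMSO | Technique: Luminescence with SteadyLite reagent, 15 min at room temperature | Benchmarks: Plate controls and plate blanks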
INS promoter inh: inhibitors of insulin promoter-driven GFP, primary screen, imaging, TRM-6 cells (human fetal islet line), eGFP reporter, cell count; reporter expression induced with tamoxifen; AID 1273, 2008; inhibition, % at 2 µM; actives 0.9% (n = 130,000);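 active = inhibition above the mean plus 3 SD, with well images judged a real hit on visual review, cut at about 60% in these data, passing the limit was not always enough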
RBBP9 inhibitor: human RBBP9 inhibitors, primary screen, biochemical, fluorescence polarization, FP-Rh probe, HTS. Serine hydrolase RBBP9 (Homo sapiens), O75884. recombinant RBBP9. inhibition, % at 7.94 µM. actives 0.2% (n = 220,000). AID 1515, 2009;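 active = inhibition above the campaign mean of all tested compounds plus 3 SD, cut at about 14% in these data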;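 also: plate controls were DMSO wells with RBBP9 for no effect and wells lacking RBBP9 protein for full effect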
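Test system – recombinant human RBBP9 · Input – RBBP9 2.5 µM in dispensing solution, pre-mixing · Medium – Tris buffer pH 8.0, NaCl, Pluronic · Schedule – preincubation 30 min plus labeling 45 min at 25 °C · Measured by – fluorescence polarization · Measure – % inhibition · Controls – DMSO and no-protein wells · Replicates – one well per compound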
Wee1 stabilizer: Wee1 degradation inhibitors, primary screen, cell-based, HeLa, Wee1K328M-luciferase, luminescence | actives 1.2% (n = 220,000) | Wee1-like protein kinase (Homo sapiens), P30291 | reporter increase, % at 5 µM | HeLa Luc-Wee1K328M stability; 100% = proteasome inhibitor MG132 effect;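 active = activation above the mean of all tested compounds plus 3 SD, set per screening run, cut at about 8.8% in these data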;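 also: cells exposed to compound for 20 h before luminescence read; 0% = DMSO alone and 100% = MG132 at 30 µM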
Target sequence (P30291 whole entry K328M): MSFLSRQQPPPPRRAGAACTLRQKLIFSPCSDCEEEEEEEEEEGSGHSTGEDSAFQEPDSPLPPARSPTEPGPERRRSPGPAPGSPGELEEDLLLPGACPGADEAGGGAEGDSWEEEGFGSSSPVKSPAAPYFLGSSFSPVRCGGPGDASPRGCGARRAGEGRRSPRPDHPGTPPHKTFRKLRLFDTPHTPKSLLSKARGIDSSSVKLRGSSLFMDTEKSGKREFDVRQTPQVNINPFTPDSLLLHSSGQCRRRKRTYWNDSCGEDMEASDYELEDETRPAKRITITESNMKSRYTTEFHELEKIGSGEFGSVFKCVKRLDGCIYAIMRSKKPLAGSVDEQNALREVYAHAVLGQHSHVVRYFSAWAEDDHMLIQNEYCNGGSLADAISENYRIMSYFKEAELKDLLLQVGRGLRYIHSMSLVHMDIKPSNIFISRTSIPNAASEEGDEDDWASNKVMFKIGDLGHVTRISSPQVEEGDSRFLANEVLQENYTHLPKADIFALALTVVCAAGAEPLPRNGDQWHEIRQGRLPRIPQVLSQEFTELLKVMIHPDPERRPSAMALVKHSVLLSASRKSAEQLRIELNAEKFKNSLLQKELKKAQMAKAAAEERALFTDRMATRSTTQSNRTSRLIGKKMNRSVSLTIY
Insulin prom up: insulin promoter activators in MIN6 cells, imaging, high-content screening, mouse beta cells; z-score at 5 µM; MIN6 insulin promoter-GFP reporter; hits give high values; actives 0.3% (n = 190,000);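 active = z-score above 3 at 5 µM with at least 500 cells counted in the well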
Starred values were filed as active, the others as inactive; u = inconclusive; x = no result given.

SMILES	Hsp70 act	MDM2 E3 inh	INS promoter inh	RBBP9 inhibitor	Wee1 stabilizer	Insulin prom up
O=C(COc1ccccc1)N1c2ccccc2Sc2ccccc21	0	8	u	-1	-1	-0.53
CCCCC(=O)Nc1ccccc1C(C)C	0	11	x	-8	4	-0.12
CC(NC(=O)c1ccccc1)c1ccc(Br)cc1 (stereo not given)	0	-10	88*	-8	1	-0.07
COc1ccc(N2CCN(C(=O)CN(C3CCCCC3)S(C)(=O)=O)CC2)cc1	0	-48	x	-2	9.1*	-0.23
Cc1ccc2nc(-c3ccc(NC(=O)CSc4nc(N)cc(=O)[nH]4)cc3)sc2c1	x	x	x	-32	11*	-0.19
Cc1ccc(/C=C2/NC(=O)N(Cc3ccc(Br)cc3)C2=O)o1	0	32*	-40	-5	2	0.19
COc1ccc(N2CCN(c3ncnc4c3[nH]c3ccccc34)CC2)cc1	0	-28	x	2	-1	0.73
Cc1cc(N)n2ncc(-c3ccc(F)cc3)c2n1	0	-3	89*	5	-2	x
COCCn1c(SCC(=O)Nc2cccc(C)n2)nnc1-c1ccco1	0	-10	x	-1	-1	-0.1
COc1cccc(CN(C)CC(=O)Nc2cc3oc4ccccc4c3cc2OC)c1	0	x	3	-8	9.9*	0.57
CCOC(=O)c1sc2nc(C)cc(C)c2c1N	0	-2	77*	-7	1	0.75
COc1ccc2cc3cc(C(=O)NCc4ccccn4)oc3nc2c1	0	-6	-22	-3	-3	3.3*
O=C1CC(c2ccccc2)CC(O)=C1C=NCc1ccccc1Cl (stereo not given)	2	-2	x	-5	9.3*	0.61
CCN(CC(=O)NCc1cccs1)c1ccc(S(=O)(=O)N2CCOCC2)cn1	0	-12	x	-1	-2	-0.06
CC1CCCCN1C(=O)COc1ccc(F)cc1 (stereo not given)	0	-13	11	-5	9.6*	0.15
O=C(Nc1ncn[nH]1)c1ccc(Cl)cc1Cl	0	-4	18	-5	4	1.2
O=C(NCc1cccnc1)c1ccc(NC(=O)c2ccco2)cc1	0	-7	79*	-5	-4	1.5
CCOC(=O)c1ccc(NC(=O)C(C)NS(=O)(=O)c2ccc(OC)cc2)cc1 (stereo not given)	0	-32	-39	-12	-3	0.65
C=CCNc1ncnc2c1[nH]c1ccccc12	0	-14	56	-5	3	-2.7
CCN(CC)c1ccc(NC(=O)CCCCCN2C(=O)c3ccccc3C2=O)cc1	0	2	6	-4	11*	0.42
COc1cc2c(cc1OC)CN(c1nc(-c3cccnc3)nc3ccccc13)CC2	0	-9	0	-13	10*	-1.2
COc1ccc(N(C(C)=O)c2nc(C)cc(C)c2C#N)c(OC)c1	0	-9	x	-10	0	0.96
CC(NC(=O)c1sc2cc([N+](=O)[O-])ccc2c1Cl)C(C)(C)C (stereo not given)	0	-24	x	-3	9.0*	-0.09
Cc1cc(C)nc(NS(=O)(=O)c2ccc(N/C=C/C(=O)c3ccc(Cl)c(Cl)c3)cc2)n1	0	0	32	-4	3	-0.18
COC(=O)c1sccc1NC(=S)N1CCC(C(N)=O)CC1	0	-2	x	3	0	1
SMILES	Hsp70 act	MDM2 E3 inh	INS promoter inh	RBBP9 inhibitor	Wee1 stabilizer	Insulin prom up
O=C(O)C1CCN(c2ccccc2[N+](=O)[O-])CC1	0	-9	x	1	1	0.13
Cc1ccc(S(=O)(=O)N2CCCCC2)cc1NC(=O)C1CCCO1 (stereo not given)	0	-6	x	-1	-1	0.12
Cc1ccc(NC(=O)CSc2nnc(CNC(=O)c3cccs3)o2)c(C)c1	0	-4	x	-2	-4	1
CCOc1ccc(-c2nc3scc(-c4cccs4)c3c(=O)[nH]2)cc1	0	-7	x	-9	0	0.6
Cc1cccc2nc(COc3ccc4ccccc4c3Br)cn12	x	x	x	-12	11*	-1.7
N#Cc1cnc(N)c(Br)c1	0	-20	27	-3	11*	-0.12
CCc1cccc(CC)c1NC(=O)CSc1nnc(CCC(=O)O)c(=O)[nH]1	0	6	45	-10	9.5*	x
CC1CCN(C(=O)CSc2nnc(Cc3cccn3C)n2-c2ccc(F)cc2)CC1	0	8	71*	2	-1	-1.6
Cc1ccc(C)c(S(=O)(=O)N2C(=S)NC(=O)C2C(C)C)c1 (stereo not given)	0	-3	80*	1	0	-0.01
Cc1ccc(C2C3CN(C(C)C)CC=C3C(C#N)=C(N)C2(C#N)C#N)cc1 (stereo not given)	x	0	x	x	x	10*
Cc1cccc(C)c1NC(=O)c1cccc(COc2cc(Cl)ccc2Cl)c1	0	-7	-13	-3	9.0*	-0.84
CC(=O)NS(=O)(=O)c1ccc(Nc2ccc([N+](=O)[O-])c3nonc23)cc1	x	x	x	-6	1	-0.38
COc1ccc(/C=N/Nc2nn3cnnc3c3ccccc23)cc1	x	-7	x	-7	-3	0.29
CCCn1nnc(NC(=O)c2ccc(-c3ccccc3)cc2)n1	0	-23	-8	-9	5	-0.48
CSc1cccc(NS(=O)(=O)c2ccc3c(c2)oc(=O)n3C)c1	0	-16	x	-11	-1	-0.08
CCOC(=O)c1nn(-c2ccc(F)cc2)c2nc(CC(C)C)c(C#N)c(=O)n12	0	35*	-278	-4	3	x
Cn1c(=O)[nH]c(=O)c2c1nc(NC1CCCCC1)n2CCO	x	-14	x	x	x	1.5
